By MIC is commonly meant the lowest concentration found to suppress growth. Usually pIC50 stands for the negative decadic logarithm of the IC50, by convention in mol/L. The low end stands for a high IC50, the high end for a low IC50.

pIC50: −log10 of the molar value. ≈ marks a conversion by molar mass, not a printed value. Calls of active or inactive are those of the source. The calls are words filed in the database; no cut-off is given here.

The subject of data set [1] is Staphylococcus epidermidis. Briefly: Antibacterial activity against Staphylococcus epidermidis H 6966/08 after 24 hrs by microdilution broth method. The data set is classed as functional. The settings on record: H 6966/08, 24 h. The method in brief: (§1)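 Antibacterial screen with compound concentrations up to a highest level of 500 µM. Results expressed as MIC in µM.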

Data set [2] concerns Staphylococcus epidermidis. Briefly: Antibacterial activity against Staphylococcus epidermidis H 6966/08 after 48 hrs by microdilution broth method. The class given is functional. The settings on record: for MIC95: H 6966/08, 48 h. The method in brief:
as §1

The subject of data set [3] is Mycobacterium avium. Kind of data set: Antimycobacterial activity against pyrazinamide-resistant Mycobacterium avium CNCTC My 152/73 after 5 days by microplate alamar blue assay. The note with it: CNCTC My 152/73, 120 h. The data set is classed as functional. In outline: (§2)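 Microplate alamar blue assay run at pH 5.6, using conditions optimized for pyrazinamide. Strains came from the Czech National Collection of Type Cultures. MIC was read in µg/mL and converted to µM using molecular weight.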

Data set [4] deals with Mycolicibacterium fortuitum. Kind of data set: Antimycobacterial activity against pyrazinamide-resistant Mycobacterium fortuitum. The class given is functional.
Data set [5] relates to Mycobacterium kansasii. Kind of data set: Antimycobacterial activity against pyrazinamide-resistant Mycobacterium kansasii. The class given is functional.
The subject of another data set is HepG2. Briefly: Cytotoxicity against human HepG2 cells after 24 hrs. The data set is classed as cell-based. The note with it: HepG2, 24 h. The method in brief: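 HepG2 human liver cells; loss of viability measured by a colorimetric tetrazolium-reduction assay. IC50 derived from the toxicity curves. Where limited solubility in the culture medium capped the tested concentration, only an estimate of the toxic concentration was given.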

Data set [6] in a line: Selectivity index, ratio of IC50 for human HepG2 cells to MIC for Mycobacterium tuberculosis H37Rv CNCTC My 331/88. The class given is toxicity, cell-based. The settings on record: read-out: Selectivity Index. In outline: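 HepG2 human liver cell viability was measured by a colorimetric tetrazolium-reduction assay, and IC50 was derived from the toxicity curves. MIC against M. tuberculosis H37Rv came from the alamar blue microplate assay at pH 5.6. SI = IC50/MIC, both in molar units.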

A short description of data set [7]: Lipophilicity, log K of the compound by HPLC analysis. The class given is physicochemical.
In data set [8] the test system is Mycobacterium avium. Kind of data set: Antimycobacterial activity against pyrazinamide-resistant Mycobacterium avium CNCTC My 80/72 after 5 days by microplate alamar blue assay. The class given is functional. The settings on record: CNCTC My 80/72, 120 h. The method in brief:
as §2
A general note: The colour change of resazurin is a common sign of viable cells or microbes.

Data set [9] concerns Mycobacterium kansasii. Kind of data set: Antimycobacterial activity against pyrazinamide-resistant Mycobacterium kansasii CNCTC My 235/80 after 5 days by microplate alamar blue assay. The settings on record: CNCTC My 235/80, 120 h. The class given is functional. The method in brief:
as §2

Data set [10] deals with Mycobacterium tuberculosis. Kind of data set: Antimycobacterial activity against Mycobacterium tuberculosis H37Rv CNCTC My 331/88 after 5 days by microplate alamar blue assay. The class given is functional. The settings on record: H37Rv CNCTC My 331/88, 120 h. In outline: as §2
Data set [11] relates to Mycobacterium avium. Kind of data set: Antimycobacterial activity against pyrazinamide-resistant Mycobacterium avium. The data set is classed as functional.
Data set [12] deals with Mycolicibacterium smegmatis. Briefly: Antimycobacterial activity against pyrazinamide-resistant Mycobacterium smegmatis. The class given is functional.
In data set [13] the test system is Mycobacterium tuberculosis. Kind of data set: Antimycobacterial activity against pyrazinamide-sensitive Mycobacterium tuberculosis. The data set is classed as functional.
Data set [14] concerns Trichophyton mentagrophytes. Briefly: Antifungal activity against Trichophyton mentagrophytes 445 after 72 to 120 hrs by microdilution broth method. The data set is classed as functional, organism-based. On the technique in general: Dilution methods test growth across graded concentrations, often in twofold steps.
For the next data set, the system named is Lichtheimia corymbifera. Kind of data set: Antifungal activity against Absidia corymbifera 272 after 72 to 120 hrs by microdilution broth method. The class given is functional, organism-based.
The next data set deals with Aspergillus fumigatus. Briefly: Antifungal activity against Aspergillus fumigatus 231 after 72 to 120 hrs by microdilution broth method. The data set is classed as functional, organism-based.
Another data set has as its system Nakaseomyces glabratus. Kind of data set: Antifungal activity against Candida glabrata 20/I after 72 to 120 hrs by microdilution broth method. The data set is classed as functional, organism-based.
The test system of the next data set is Trichosporon asahii. Briefly: Antifungal activity against Trichosporon asahii 1188 after 72 to 120 hrs by microdilution broth method. The data set is classed as functional, organism-based.
For a further data set, the system named is Pichia kudriavzevii. Briefly: Antifungal activity against Candida krusei E28 after 72 to 120 hrs by microdilution broth method. The data set is classed as functional, organism-based.
The subject of the next data set is Candida tropicalis. Briefly: Antifungal activity against Candida tropicalis 156 after 72 to 120 hrs by microdilution broth method. The data set is classed as functional, organism-based.
In a further data set the test system is Candida albicans. Kind of data set: Antifungal activity against Candida albicans ATCC 44859 after 72 to 120 hrs by microdilution broth method. The data set is classed as functional, organism-based.
Data set [15] concerns Trichophyton mentagrophytes. Briefly: Antifungal activity against Trichophyton mentagrophytes after 72 to 120 hrs by microdilution broth method. The class given is functional, organism-based.
Data set [16] concerns Klebsiella pneumoniae. Briefly: Antibacterial activity against ESBL positive Klebsiella pneumoniae J 14368/08 after 24 to 48 hrs by microdilution broth method. The data set is classed as functional, organism-based. The method in brief: as §1
The subject of data set [17] is Klebsiella pneumoniae. Briefly: Antibacterial activity against Klebsiella pneumoniae D 11750/08 after 24 to 48 hrs by microdilution broth method. The data set is classed as functional, organism-based. The method in brief:
as §1

A further data set concerns Enterococcus sp. Briefly: Antibacterial activity against Enterococcus sp. J 14365/08 after 24 to 48 hrs by microdilution broth method. The data set is classed as functional, organism-based. In outline:
as §1

Data set [18] has as its system Staphylococcus epidermidis. Kind of data set: Antibacterial activity against methicillin-resistant Staphylococcus epidermidis H 5996/08 after 24 to 48 hrs by microdilution broth method. The data set is classed as functional, organism-based.
Another data set relates to Pseudomonas aeruginosa. Briefly: Antibacterial activity against Pseudomonas aeruginosa CCM 1961 after 24 to 48 hrs by microdilution broth method. The class given is functional, organism-based. The method in brief: as §1
In a further data set the test system is Escherichia coli. Kind of data set: Antibacterial activity against Escherichia coli CCM 4517 after 24 to 48 hrs by microdilution broth method. The class given is functional, organism-based. The method in brief: as §1
For the next data set, the system named is Staphylococcus aureus. Kind of data set: Antibacterial activity against Staphylococcus aureus CCM 4516/08 after 24 to 48 hrs by microdilution broth method. The class given is functional, organism-based. The method in brief:
as §1

The test system of data set [19] is Staphylococcus epidermidis. Briefly: Antibacterial activity against Staphylococcus epidermidis H 6966/08 up to 500 uM after 24 to 48 hrs by microdilution broth method. The data set is classed as functional, organism-based. The method in brief: as §1

With `O=C(O)c1cn(C2CC2)c2cc(N3CCNCC3)c(F)cc2c1=O` [CIPROFLOXACIN], the MIC95 in [1] and in data set [2] was 250 µM (≈ 82.8 µg/mL) throughout.

On to `NC(=O)c1cnc(Cl)cn1`, for which the MIC is more than 100 µg/mL against Mycobacterium avium [3]; 8 µg/mL (≈ 50.8 µM) in [4]; 8 µg/mL (≈ 50.8 µM) against Mycobacterium kansasii [5]; more than 100 µg/mL in the data set on Mycobacterium avium [8]; 79 µM with Mycobacterium kansasii [9]; 317 µM in data set [10]. For the same compound, the MIC (against Mycobacterium avium [11]; in data set [12]; in [13]) was 8 µg/mL (≈ 50.8 µM) in each case. In the data set with HepG2, this compound gave a pIC50 of 2.80. Moreover, in data set [6], the selectivity ratio was found to be 5. Moreover, in data set [7], the “log K” value is given as -0.3891. Also, the outcome (in [14]; in the data set on Lichtheimia corymbifera; in the data set on Aspergillus fumigatus; in the data set on Nakaseomyces glabratus; with Trichosporon asahii; in the data set with Pichia kudriavzevii) was inactive. Besides, the outcome (in the data set on Candida tropicalis; with Candida albicans; in data set [15]; in data set [2]; in the data set with Klebsiella pneumoniae [16]; in the data set with Klebsiella pneumoniae [17]) was inactive. The outcome (in the data set on Enterococcus sp.; in [18]; in the data set on Pseudomonas aeruginosa; in the data set on Escherichia coli; in the data set with Staphylococcus aureus; in data set [19]) was inactive.

For `CC1(C)S[C@@H]2[C@H](NC(=O)Cc3ccccc3)C(=O)N2[C@H]1C(=O)O` [PENICILLIN G], the MIC95 in data set [1] was 125 µM (≈ 41.8 µg/mL); in data set [2], 250 µM (≈ 83.6 µg/mL).

Consider `CCCCCCNc1cncc(C(N)=O)n1`, for which the MIC against Mycobacterium avium [3] is more than 100 µg/mL; with Mycobacterium avium [8], more than 100 µg/mL; in the data set with Mycobacterium kansasii [9] it was more than 100 µg/mL; in [10], 100 µg/mL. For the same compound, the “log K” value in data set [7] is listed as 0.2051. In addition, the results for the MIC95 in data set [1] and in data set [2] were 62.5 µM (≈ 13.9 µg/mL) and 125 µM (≈ 27.8 µg/mL), respectively. The result (in [14]; in the data set on Lichtheimia corymbifera; in the data set on Aspergillus fumigatus; in the data set with Nakaseomyces glabratus; in the data set with Trichosporon asahii; in the data set on Pichia kudriavzevii) was inactive. Further, the outcome (in the data set with Candida tropicalis; with Candida albicans; in data set [15]; in the data set with Klebsiella pneumoniae [16]; in the data set with Klebsiella pneumoniae [17]; with Enterococcus sp.) was inactive. The result (in data set [18]; in the data set on Pseudomonas aeruginosa; with Escherichia coli; with Staphylococcus aureus) was inactive.

On to `CCCCCCCCNc1cncc(C(N)=O)n1`, for which the MIC in the data set with Mycobacterium avium [3] was 100 µM; against Mycobacterium avium [8], 100 µM; against Mycobacterium kansasii [9] it was 100 µM; in data set [10], 6 µM. This compound also showed a pIC50 in the data set with HepG2 of 3.79. The selectivity ratio in data set [6] is 25.8. The “log K” value in data set [7] turned out to be 0.6514. Moreover, the outcome (in [14]; with Lichtheimia corymbifera; in the data set with Aspergillus fumigatus; in the data set on Nakaseomyces glabratus; in the data set with Trichosporon asahii; in the data set with Pichia kudriavzevii) was inactive. In addition, the result (in the data set on Candida tropicalis; in the data set on Candida albicans; in data set [15]; in [2]; in the data set with Klebsiella pneumoniae [16]; in the data set with Klebsiella pneumoniae [17]) was inactive. Also, the outcome (in the data set with Enterococcus sp.; in data set [18]; with Pseudomonas aeruginosa; in the data set with Escherichia coli; in the data set on Staphylococcus aureus; in data set [19]) was inactive.

As for `NC[C@@H]1O[C@H](O[C@H]2[C@@H](O)[C@H](O[C@@H]3[C@@H](O)[C@H](N)C[C@H](N)[C@H]3O[C@H]3O[C@H](CN)[C@@H](O)[C@H](O)[C@H]3N)O[C@@H]2CO)[C@H](N)[C@@H](O)[C@@H]1O` [FRAMYCETIN], the results for the MIC95 in data set [1] and in data set [2] were 7.81 µM (≈ 4.8 µg/mL) and 15.6 µM (≈ 9.6 µg/mL), respectively.

With `CCCCCCCCNc1cnc(C(N)=O)cn1`, the MIC in the data set with Mycobacterium avium [3] was more than 100 µg/mL; against Mycobacterium avium [8] it was more than 100 µg/mL; against Mycobacterium kansasii [9] it was 25 µM; in [10], 25 µM. The pIC50 in the data set with HepG2 was less than 3.60. For the same compound, in [6], the selectivity ratio was more than 10. Also, in data set [7], the “log K” value is listed as 0.693. In addition, the outcome (in data set [14]; with Lichtheimia corymbifera; with Aspergillus fumigatus; in the data set on Nakaseomyces glabratus; with Trichosporon asahii; in the data set on Pichia kudriavzevii) was inactive. Also, the result (in the data set on Candida tropicalis; in the data set with Candida albicans; in data set [15]; in data set [2]; in the data set on Klebsiella pneumoniae [16]; in the data set with Klebsiella pneumoniae [17]) was inactive. Moreover, the result (with Enterococcus sp.; in [18]; in the data set with Pseudomonas aeruginosa; in the data set with Escherichia coli; with Staphylococcus aureus; in data set [19]) was inactive.

The record behind these values is ChEMBL document CHEMBL3102810, “Alkylamino derivatives of pyrazinamide: synthesis and antimycobacterial evaluation” (Bioorg Med Chem Lett, 2014).
